We go through 15 molecules from ChEMBL document CHEMBL3616379, “From carbohydrates to drug-like fragments: Rational development of novel α-amylase inhibitors” (Bioorg Med Chem, 2015).

SMILES strings stand for the structures. Activity calls are given as the source filed them. No cut-off for these calls is given here.

The target of one experiment is T1, Pancreatic alpha-amylase (Homo sapiens, UniProt P04746).
T1 sequence (P04746 whole entry): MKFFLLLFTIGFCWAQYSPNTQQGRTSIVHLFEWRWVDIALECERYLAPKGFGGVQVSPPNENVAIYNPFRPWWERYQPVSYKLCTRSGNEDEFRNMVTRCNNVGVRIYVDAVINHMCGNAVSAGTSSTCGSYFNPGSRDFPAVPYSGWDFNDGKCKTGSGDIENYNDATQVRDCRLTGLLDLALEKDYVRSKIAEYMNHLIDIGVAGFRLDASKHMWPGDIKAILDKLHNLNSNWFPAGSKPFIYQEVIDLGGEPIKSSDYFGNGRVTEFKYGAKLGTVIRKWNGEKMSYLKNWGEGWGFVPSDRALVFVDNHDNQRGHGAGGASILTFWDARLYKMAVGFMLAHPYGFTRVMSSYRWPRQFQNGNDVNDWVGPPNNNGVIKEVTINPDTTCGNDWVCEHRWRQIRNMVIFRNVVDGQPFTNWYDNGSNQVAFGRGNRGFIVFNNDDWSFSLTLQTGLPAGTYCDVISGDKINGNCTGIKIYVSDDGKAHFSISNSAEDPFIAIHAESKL
In words: Inhibition of human pancreatic alpha-amylase expressed in Pichia pastoris using amylase as substrate preincubated with substrate for 10 mins followed by protein addition measured every 5 mins by Dixon plot analysis.

The target in a further experiment is T2, Alpha-amylase 1A (Homo sapiens, UniProt P0DUB6).
T2 sequence (P0DUB6 whole entry): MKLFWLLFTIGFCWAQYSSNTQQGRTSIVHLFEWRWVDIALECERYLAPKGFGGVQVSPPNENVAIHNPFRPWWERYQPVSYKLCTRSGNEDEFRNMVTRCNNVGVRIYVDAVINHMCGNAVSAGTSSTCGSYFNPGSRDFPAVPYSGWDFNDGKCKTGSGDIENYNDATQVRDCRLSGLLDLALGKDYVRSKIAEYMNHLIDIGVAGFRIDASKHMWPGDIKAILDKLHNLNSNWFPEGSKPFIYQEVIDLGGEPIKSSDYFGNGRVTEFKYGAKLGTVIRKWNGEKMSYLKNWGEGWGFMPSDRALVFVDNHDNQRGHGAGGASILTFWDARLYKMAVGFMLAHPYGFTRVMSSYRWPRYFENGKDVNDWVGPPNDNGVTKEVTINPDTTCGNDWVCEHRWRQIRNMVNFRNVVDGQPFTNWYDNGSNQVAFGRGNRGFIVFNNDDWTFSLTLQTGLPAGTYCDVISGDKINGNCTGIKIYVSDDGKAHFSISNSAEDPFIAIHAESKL
In words: Inhibition of human salivary alpha-amylase using GalG2CNP as substrate by UV-Vis spectrophotometric analysis. The settings on record: read-out: IC50.

Experiment [1] deals with T3, Alpha-amylase 1A (Homo sapiens) (UniProt P0DUB6).
T3 sequence (whole entry): T2 sequence (P0DUB6 whole entry)
In words: Potency index, ratio of BAS 04880564 IC50 to compound IC50 for human salivary alpha-amylase.

In experiment [2] the target is Alpha amylase (Homo sapiens) (UniProt P0DUB6). In words: Inhibition of alpha-amylase (unknown origin) relative to control. Conditions: concentration not given here. More on the design: concentration or dose not given beside the values.
The target in experiment [3] is T3, Alpha-amylase 1A (Homo sapiens). In words: Competitive inhibition of human salivary alpha-amylase using GalG2CNP as substrate by Lineweaver-Burk plot analysis. In outline:
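Inhibition mode assigned from Lineweaver-Burk plots. Human salivary α-amylase (2 nM) started reactions containing GalG2CNP (0.75–4 mM) and inhibitor in DMSO, in 50 mM MES pH 6.0 with 5 mM Ca(OAc)2, 51.5 mM NaCl, 152 mM NaN3 at 37°C. Rates from continuous 400 nm absorbance of released CNP.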

Take `CC1OC(OC2C(CO)OC(OC3C(CO)OC(O)C(O)C3O)C(O)C2O)C(O)C(O)C1NC1C=C(CO)C(OC2OC(CO)C(OC3OC(CO)C(O)C(O)C3O)C(O)C2O)C(O)C1O` (stereo not drawn): the Ki at Pancreatic alpha-amylase was determined as 1250 nM. Take `COc1cc(Br)cc(/C=C2/SC(Nc3cccc(C(=O)O)c3)=NC2=O)c1O`: the IC50 at Alpha-amylase 1A is 260 µM. Also, the Ratio IC50 in experiment [1] was 0.53. On to `C[C@H]1O[C@H](O[C@H]2[C@H](O)[C@@H](O)[C@@H](O[C@H]3[C@H](O)[C@@H](O)[C@@H](O[C@H]4[C@H](O)[C@@H](O)[C@@H](O[C@H]5[C@H](O)[C@@H](O)[C@@H](O)O[C@@H]5CO)O[C@@H]4CO)O[C@@H]3CO)O[C@@H]2CO)[C@H](O)[C@@H](O)[C@@H]1N[C@H]1C=C(CO)[C@@H](O[C@H]2O[C@H](CO)[C@@H](O[C@H]3O[C@H](C)[C@@H](N[C@H]4C=C(CO)[C@@H](O[C@H]5O[C@H](CO)[C@@H](O[C@H]6O[C@H](C)[C@@H](N[C@H]7C=C(CO)[C@@H](O[C@H]8O[C@H](CO)[C@@H](O[C@H]9O[C@H](C)[C@@H](N[C@H]%10C=C(CO)[C@@H](O)[C@H](O)[C@H]%10O)[C@H](O)[C@H]9O)[C@H](O)[C@H]8O)[C@H](O)[C@H]7O)[C@H](O)[C@H]6O)[C@H](O)[C@H]5O)[C@H](O)[C@H]4O)[C@H](O)[C@H]3O)[C@H](O)[C@H]2O)[C@H](O)[C@H]1O`, for which the Ki on Pancreatic alpha-amylase is 41.6 nM. `OC[C@H]1O[C@@H](Oc2ccc(O)cc2)[C@H](O)[C@@H](O)[C@@H]1O` displayed an inhibition in experiment [2] of 30%. `C[C@H]1O[C@H](O[C@H]2[C@H](O)[C@@H](O)[C@@H](O[C@H]3[C@H](O)[C@@H](O)[C@@H](O[C@H]4[C@H](O)[C@@H](O)[C@@H](O[C@H]5[C@H](O)[C@@H](O)[C@@H](O)O[C@@H]5CO)O[C@@H]4CO)O[C@@H]3CO)O[C@@H]2CO)[C@H](O)[C@@H](O)[C@@H]1N[C@H]1C=C(CO)[C@@H](O[C@H]2O[C@H](CO)[C@@H](O[C@H]3O[C@H](C)[C@@H](N[C@H]4C=C(CO)[C@@H](O)[C@H](O)[C@H]4O)[C@H](O)[C@H]3O)[C@H](O)[C@H]2O)[C@H](O)[C@H]1O` displayed an inhibitory constant (Ki) at Pancreatic alpha-amylase of 14.7 nM. In the case of `COc1ccc(Nc2nc(-c3ccccc3O)cs2)cc1`, the IC50 on Alpha-amylase 1A was 40 µM. The Ratio IC50 in experiment [1] stood at 3.45. Take `Oc1ccc(Nc2nc(-c3ccc(O)cc3O)cs2)cc1`: in experiment [3], the Inhibition mode result is “Active”. Besides, at Alpha-amylase 1A, the IC50 is 138 µM. The like results for `Cc1ccc(O)c(Cc2cc(C)cc(Cc3cc(C)ccc3O)c2O)c1` were, in that order, “Active” and 200 µM. `O=C1S/C(=C\c2cc(Cl)ccc2O)C(=O)N1Cc1cccc([N+](=O)[O-])c1`: in experiment [3], the Inhibition mode result was “Active”. Besides, on Alpha-amylase 1A, the IC50 was found to be 50 µM. For the same molecule, the Ratio IC50 in experiment [1] worked out at 2.76. Turning to `C[C@@H]1O[C@@H](O[C@H]2[C@H](Oc3cc(O)c4c(c3)O[C@H](c3ccc(O)cc3)CC4=O)O[C@H](CO)[C@@H](O)[C@@H]2O)[C@H](O)[C@H](O)[C@H]1O`, the inhibition in experiment [2] worked out at 0%. On the same count and under the same terms, the figure for `O=c1c(O[C@@H]2O[C@H](CO)[C@@H](O)[C@H](O)[C@H]2O)c(-c2ccc(O)c(O)c2)oc2cc(O)cc(O)c12` is 12.2%; for `Oc1cc(O)c2c(c1)O[C@@H](c1ccc(O)c(O)c1)[C@H](O)C2` it is 16%.

On to `O=C(O)c1cccc(N2C(=O)/C(=C/c3ccccc3O)SC2=S)c1`, for which, on Alpha-amylase 1A, the concentration for half-maximal inhibition (IC50) was 62 µM. For the same molecule, the Ratio IC50 in experiment [1] worked out at 2.22. With `C[C@@H]1O[C@@H](Oc2c(-c3ccc(O)c(O)c3)oc3cc(O)cc(O)c3c2=O)[C@H](O)[C@H](O)[C@H]1O`, the inhibition in experiment [2] amounted to 37.6%.

Take `Nc1ccc(Nc2nc(-c3ccc(Cl)cc3Cl)cs2)cc1`: on Alpha-amylase 1A, the IC50 came out at 270 µM. Moreover, in experiment [1], the Ratio IC50 stood at 0.51.

By Ki is commonly meant a measure of affinity in units of concentration, obtained from inhibition or displacement. Broadly, the IC50 is the concentration that inhibits the measured activity by half. The term inhibition denotes the relative decrease from the control value, in per cent.
